Results on seven molecules are retold here after publication PMC10922102 (Cell chemical biology, 2023).

Series [1] has as its target T1, recombinant human DHFR•NADPH complex (Homo sapiens, UniProt P00374).
T1 sequence (P00374 1-187): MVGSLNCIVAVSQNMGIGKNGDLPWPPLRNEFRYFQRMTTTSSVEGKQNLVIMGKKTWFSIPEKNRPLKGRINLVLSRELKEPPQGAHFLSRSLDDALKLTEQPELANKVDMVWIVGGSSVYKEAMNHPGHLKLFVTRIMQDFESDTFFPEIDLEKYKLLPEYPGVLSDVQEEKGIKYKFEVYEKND
The series can be described thus: Fluorescence polarization. It is filed as binding.

Another series concerns the target T2, DHFR-HiBiT (Homo sapiens, UniProt P00374).
T2 sequence (P00374 1-187): T1 sequence (P00374 1-187)
In words: DHFR HiBiT assay. It is filed as cell-based. The conditions noted are these: for Emax: HBL1, read-out: Assay max response (%); for Degradation potency (pDC50): DHFR-HiBiT, 24 h, 30°C, mean ±SD, three independent experiments, ND = not determined (inactive).

Series [2] concerns HBL-1 cells. To be noted: human, 72 h.
The test system of series [3] is HBL-1 cells. The series can be described thus: Folate cytotoxicity dependence. It is filed as cell-based, human.
For the next series, the system named is HEK-293 cells. The series can be described thus: Live-cell imaging of cell growth. It is filed as cell-based, human. To be noted: live-cell imaging over 120 h.
Another series can be described thus: in vitro. To be noted: human.
The next series addresses T3, cellular DHFR (Homo sapiens, UniProt P00374).
T3 sequence (P00374 1-187): T1 sequence (P00374 1-187)
In words: Label-free quantitative proteomics of HBL-1 cells. It is filed as cell-based. The conditions noted are these: 1 μM, 24 h.

Series [4] has as its system MTX resistant (MTX^R) HBL-1 cells. The series can be described thus: Cell viability of MTX resistant. It is filed as cell-based, human.
Series [5] relates to HBL-1 cells. The series can be described thus: Targeted metabolomics. It is filed as cell-based, human. The conditions noted are these: folate-replete media, 0.1 or 0.5 μM, 24 h. Summed up:
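HBL-1 cells were expanded in RPMI 1640 with 1 mM HEPES, 100 U/mL penicillin, 100 µg/mL streptomycin and 10% FBS at 37 °C, 5% CO2. Metabolites were eluted by LC-MS/MS gradient. Buffer A was acetonitrile and Buffer B was 5% acetonitrile with 20 mM ammonium acetate, pH 9.0. The gradient started at 85% A and fell to 50% A by 17 min.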

In a further series the target is T4, DHFR (Homo sapiens, UniProt P00374).
T4 sequence (P00374 1-187): T1 sequence (P00374 1-187)
In words: Western blot analysis of cellular DHFR. It is filed as cell-based.

For a further series, the system named is MOLT-4 cells. The series can be described thus: CellTiter-Glo cytotoxicity in MOLT-4 cells. It is filed as cell-based, human.
For series [6], the system named is MTX sensitive (MTX^S) HBL-1 cells. The series can be described thus: Cell viability of MTX sensitive. It is filed as cell-based. The conditions noted are these: Homo sapiens, HBL1, read-out: EC50, cell viability.
For series [7], the system named is HBL-1 cells. The series can be described thus: cells. To be noted: Homo sapiens, HBL1, read-out: EC50 in MTX-sensitive HBL-1 cells.

As for `CN(Cc1cnc2nc(N)nc(N)c2n1)c1ccc(C(=O)NC(CCC(=O)O)C(=O)NCCCCCCCCNc2cccc3c2C(=O)N(C2CCC(=O)NC2=O)C3=O)cc1` (centres unmarked) [VSTX-αE3L, 8, 4-(4-(((2,4-diaminopteridin-6-yl)methyl)(methyl)amino)benzamido)-5-((8-((2-(2,6-dioxopiperidin-3-yl)-1,3-dioxoisoindolin-4-yl)amino)octyl)amino)-5-oxopentanoic acid], the concentration for half-maximal inhibition (IC50) in [1] was 7240 nM. In addition, the Emax on DHFR-HiBiT came out at 21.2 ± 2.5%. Further, on DHFR-HiBiT (HBL-1 cells), the “change of cellular DHFR-HiBiT level” value is reported as “did not lead to appreciable changes in DHFR-HiBiT concentration”. Further, the “Cytotoxicity efficacy (viability, %CTG)” value in the series on HBL-1 cells [2] was −2.0 ±16.2%. Moreover, the “cytotoxicity in folic acid-free, replete and rescue conditions” value with HBL-1 cells [3] is on record as “showed no cytotoxicity”.
With `CN(Cc1cnc2nc(N)nc(N)c2n1)c1ccc(C(=O)N[C@@H](CC(F)C(=O)O)C(=O)O)cc1` (stereo partly drawn) [FMTX, 2, (2S)-2-(4-(((2,4-diaminopteridin-6-yl)methyl)(methyl)amino)benzamido)-4-fluoropentanedioic acid, reference compound], the half-maximal inhibitory concentration (IC50) in series [1] was 93.3 nM. Besides, the Emax at DHFR-HiBiT is 53.9 ± 5.2%. Moreover, the “effect on cellular confluence” value in the series on HEK-293 cells is given as “reduced cellular confluence beginning after 48 h of treatment”. For the same molecule, the “Cytotoxicity efficacy (viability, %CTG)” value with HBL-1 cells [2] is reported as −65.7 ±5.7%. This molecule had an EC50 at 72 h in “in vitro” of 1050 nM.
Turning to `COC(=O)[C@H](CCC(=O)NCCCCCCCCNc1cccc2c1C(=O)N(C1CCC(=O)NC1=O)C2=O)NC(=O)c1ccc(N(C)Cc2cnc3nc(N)nc(N)c3n2)cc1` (stereo partly drawn) [VSTX-ME, 9, Methyl N2-(4-(((2,4-diaminopteridin-6-yl)methyl)(methyl)amino)benzoyl)-N5-(8-((2-(2,6-dioxopiperidin-3-yl)-1,3-dioxoisoindolin-4-yl)amino)octyl)-L-glutaminate], the “change of cellular DHFR by proteomics” value at cellular DHFR is listed as “significant degradation of cellular DHFR”. The “Degradation potency (pDC50)” value at DHFR-HiBiT (HBL-1 cells) is given as 7.56 ±0.29. The Emax on DHFR-HiBiT was -71.9 ± 2.1%. Moreover, the “time of maximum DHFR-HiBiT depletion” value at DHFR-HiBiT (HBL-1 cells, time course 5 to 72 h) is on record as 24 h. Besides, in the series on HBL-1 cells [2], the “Cytotoxicity efficacy (viability, %CTG)” value was −26.8 ±22.7%. Also, the “effect on cell viability between parental (MTX^S) and MTX^R HBL-1 cell lines” value in series [4] is given as “unchanged”. Also, in the series with HBL-1 cells [5], the “cellular dUMP levels” value is listed as “only a modest increase”; the “purine nucleotides ATP and GTP relative to untreated control” value is “decreased”. For the same molecule, in the series “in vitro”, a half-maximal response (EC50 at 72 h) required 5750 nM. Moreover, the “DHFR level by western blot” value at DHFR (24 h, HBL-1, HEK-293, Jurkat, MOLT-4, DND-41, TALL-5 cells) is “consistently able to degrade DHFR across this cell panel at sub-micromolar concentrations”. In addition, on DHFR (MTX^R HBL-1 cells), the “DHFR degradation by western blot in MTX^R cells” value is recorded as “remained capable of degrading DHFR in the MTX^R cells”.
In the case of `CN(Cc1cnc2nc(N)nc(N)c2n1)c1ccc(C(=O)N[C@@H](CCC(=O)NCCOCCOCCOCCNC(=O)COc2cccc3c2C(=O)N(C2CCC(=O)NC2=O)C3=O)C(=O)O)cc1` (stereo partly drawn) [Compound 3, (19S)-19-(4-(((2,4-diaminopteridin-6-yl)methyl)(methyl)amino)benzamido)-1-((2-(2,6-dioxopiperidin-3-yl)-1,3-dioxoisoindolin-4-yl)oxy)-2,16-dioxo-6,9,12-trioxa-3,15-diazaicosan-20-oic acid], the IC50 in series [1] was 43.7 nM. In addition, the “DHFR concentration in the HiBiT assay, % of DMSO control” value on DHFR-HiBiT (24 h treatment, HBL-1 cells) is given as ~ 40%. For the same molecule, on DHFR-HiBiT (HBL-1 cells), the “Degradation potency (pDC50)” value was determined as 6.27 ±0.21. The Emax on DHFR-HiBiT is -40.6 ± 1.8%. In the series on HBL-1 cells [2], the “Cytotoxicity efficacy (viability, %CTG)” value is −72.1 ±7.9% and the “cytotoxicity compared to PROTAC 4” value is given as “an order of magnitude improvement in cytotoxicity when compared to PROTAC 4”. The “CTG cytotoxicity compared to PROTAC 4” value in the series with MOLT-4 cells was “more cytotoxic than PROTAC 4 by an order of magnitude”. In “in vitro”, this molecule had an EC50 at 72 h of 2820 nM.
Consider `CN(Cc1cnc2nc(N)nc(N)c2n1)c1ccc(C(=O)N[C@@H](CCC(=O)O)C(=O)O)cc1` [MTX, 1, Methotrexate, reference compound], for which, in the series with HEK-293 cells, the “effect on cellular confluence” value was “reduced cellular confluence beginning after 48 h of treatment”. Besides, the “Cytotoxicity efficacy (viability, %CTG)” value in the series on HBL-1 cells [2] is on record as −68.7 ±5.7%. In addition, the EC50 in [4] (Homo sapiens, HBL1, 240 h, read-out: EC50, cell viability) is 4640 nM; in series [6], 45.2 nM; in the series on HBL-1 cells [7] it was less than 100 nM. Further, in the series with HBL-1 cells [5], the “cellular dUMP levels” value is listed as “significant increase in dUMP levels”. Besides, in “in vitro”, the EC50 at 72 h is 61.7 nM. Also, the “increase of cytotoxicity in folate-depleted vs. folate-containing media” value in the series with HBL-1 cells [3] is given as less than 2 fold.
In the case of `CN1C(=O)CCC(N2C(=O)c3cccc(NCCCCCCCCNC(=O)CC[C@H](NC(=O)c4ccc(N(C)Cc5cnc6nc(N)nc(N)c6n5)cc4)C(=O)O)c3C2=O)C1=O` (stereo partly drawn) [VSTX-IE3L, 7, N2-(4-(((2,4-diaminopteridin-6-yl)methyl)(methyl)amino)benzoyl)-N5-(8-((2-(1-methyl-2,6-dioxopiperidin-3-yl)-1,3-dioxoisoindolin-4-yl)amino)octyl)-L-glutamine], in series [1], the IC50 was 25.1 nM. Further, the Emax on DHFR-HiBiT was found to be 39.3 ± 6.6%. In addition, the “change of cellular DHFR-HiBiT level” value at DHFR-HiBiT (HBL-1 cells) is given as “increase in cellular DHFR-HiBiT”. Further, the “Cytotoxicity efficacy (viability, %CTG)” value in the series on HBL-1 cells [2] was 6.2 ±4.4%. The “cytotoxicity in folic acid-free, replete and rescue conditions” value in the series with HBL-1 cells [3] is “did not exhibit appreciable toxicity in any of the conditions”.
For the molecule `CN(Cc1cnc2nc(N)nc(N)c2n1)c1ccc(C(=O)N[C@@H](CCC(=O)NCCCCCCCCNc2cccc3c2C(=O)N(C2CCC(=O)NC2=O)C3=O)C(=O)O)cc1` (stereo partly drawn) [Versortrexate (VSTX), 6, N2-(4-(((2,4-diaminopteridin-6-yl)methyl)(methyl)amino)benzoyl)-N5-(8-((2-(2,6-dioxopiperidin −3-yl)-1,3-dioxoisoindolin-4-yl)amino)octyl)-L-glutamine], the half-inhibitory concentration (IC50) in [1] was 85.1 nM. Moreover, on DHFR-HiBiT (HBL-1 cells), the “Degradation potency (pDC50)” value amounted to 6.43 ±0.18. Further, the Emax on DHFR-HiBiT was -70.1 ± 0.4%. Besides, the “Cytotoxicity efficacy (viability, %CTG)” value in the series on HBL-1 cells [2] was −45.7 ±26.9%. The molecule also gave an EC50 at 72 h in the series “in vitro” of 21400 nM.
